ABCG2 inh – ABCG2 efflux pump inhibitors, primary screen, multiplex with ABCB1, IgMXP3 cells, flow cytometry; JC-1 efflux; Broad substrate specificity ATP-binding cassette transporter ABCG2 (Homo sapiens), Q9UNQ0; inhibition, % at 6.6 µM; actives 0.1% (n = 190,000);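 active = inhibition above 80%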
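material = IgMXP3 (ABCG2) plus far-red-tagged CCRF-Adr (ABCB1) cells | amount = 3 million cells/mL, equal mix of both lines | also added = JC-1 transporter substrate | dosing = one concentration, 6.6 µM final | schedule = 10 min at 25 °C | measured by = flow cytometric JC-1 green MFI at 530 nm | read-out basis = percent efflux inhibition, scaled nicardipine 100% to DMSO 0%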
ROMK primary – ROMK potassium channel modulators, primary screen, cell-based, thallium flux, MLSMR library. ATP-sensitive inward rectifier potassium channel 1 (Homo sapiens), P48048. Tet-inducible ROMK, thallium flux fluorescence; actives lie on both sides. B-score at 10 µM. actives 2% (n = 130,000);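 active = signal ratio slope over the read window, or its plate-corrected B-score, at least 3 SD from the plate mean, either direction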;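 also: B-score of the F/F0 ratio slope over 7 to 12 s after thallium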
Ins promoter up – insulin promoter activators in MIN6 cells, imaging, high-content screening, mouse beta cells. MIN6 insulin promoter-GFP reporter; active compounds read high. z-score at 5 µM. AID 1625, 2009. actives 0.3% (n = 190,000);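 active = z-score above 3 at 5 µM with at least 500 cells counted in the well; inconclusive = wells under 500 cells, flagged as cytotoxic or low count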
sdo1 growth – growth rescue of sdo1-depleted yeast, primary screen, S. cerevisiae, bone marrow failure model; AID 817, 2007; actives 0.21% (n = 140,000); S. cerevisiae sdo1-depleted JHY4D growth rescue, OD600 30 h; active compounds read high; pdr5 snq2 efflux-pump mutant strain; z-score at 10 µM;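 active = z-score above 3 at both the 24 hr and the 30 hr optical density reads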
ABCB1 block – ABCB1 efflux pump inhibitors, primary screen, cell-based, multiplex, flow cytometry, ABCG2 counter-screen; ATP-dependent translocase ABCB1 (Homo sapiens), P08183; CCRF-Adr cells, JC-1 efflux; inhibition, % at 6.6 µM; actives 0.067% (n = 190,000); AID 1326, 2008; in the data active = inhibition above about 40%;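 also: higher value means more JC-1 retained so stronger ABCB1 efflux block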
Autophagy mod – autophagy modulators in MEF cells, primary screen, imaging, high-content, MEF GFP-LC3; MEF GFP-LC3 puncta imaging; test concentration mostly 10 µM; calls only at 10 µM (by protocol); actives 0.98% (n = 190,000); AID 463193, 2010;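 active = percentage of spot-positive cells more than 3 SD above its plate mean, without a fluorescence outlier flag or 80% toxicity; inconclusive = no clear call, values can overlap the other calls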
ROMK hit retest – ROMK channel modulator hit retest, confirmation, cell-based, thallium flux, duplicate, resupplied hits | shares compounds with ROMK primary | fluorescence ratio; active compounds read low | normalized thallium flux (F/F0 slope) at 10 µM | actives 54% (n = 3,000) | AID 1917, 2009;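 active = Flux at 10 µM at least 3 SD below or above vehicle control mean in one or both replicates; inconclusive = no clear call, values can overlap the other calls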
Of the large screens only hits and unclear results are named; the others gave an inactive call (follow-up assays come after a bar, where shown). An excerpt weighted towards active compounds, which were near 2.3% of everything screened.

O=C(CCl)N(c1ccc(Cl)cc1)c1c[nH]c2ccccc12	Ins promoter up inconclusive | ROMK hit retest 0.056
COc1ccc2nc3c(cc2c1)c(NC(=O)c1cccs1)nn3CC(C)C	none (no result: ROMK primary) | ROMK hit retest inactive
CC1(C)Nc2ccccc2N(Cc2ccc([N+](=O)[O-])cc2)C1=O	none (no result: sdo1 growth)
O=C(CCc1ccccc1)NNC(=S)NC(=O)c1ccc(Cl)cc1	none
CCCC(=O)OCCNc1cc(Sc2nccn2C)c2nonc2c1[N+](=O)[O-]	ROMK primary -4.7 | ROMK hit retest 0.051
COCCOC(=O)c1[nH]c2c(c1C)C(=O)CC(c1cc(OC)ccc1OC)C2 (stereo not drawn)	none (no result: ROMK primary)
CCCn1c(SCC(=O)Nc2ccccc2N2CCCCC2)nc2c1c(=O)n(C)c(=O)n2C	ROMK primary -2.6 (no result: Ins promoter up) | ROMK hit retest 0.064
CCC(C)Sc1nc2c(c(=O)[nH]c(=O)n2C)n1CCc1ccccc1 (stereo not drawn)	none (no result: ROMK primary)
CC1CCN(CCCNC(=O)c2ccc(CSCc3cccc(Cl)c3)o2)CC1	ROMK primary -4.2, Autophagy mod active | ROMK hit retest 0.053
O=C1N=C(N2CCOCC2)S/C1=C/c1ccc(-c2ccc(F)cc2)o1	none (no result: sdo1 growth)
CC/C(=N/Nc1cccc(C)c1)c1cnnc(SC)n1	ROMK primary -4.1, Autophagy mod active | ROMK hit retest inconclusive
COc1ccc(CCCC(=O)NCc2ccccc2)cc1C	ROMK primary 4 | ROMK hit retest inactive
COCCN(CC(=O)NC1CCCCC1)C(=O)/C=C/C(=O)c1ccc(OC)cc1O	ROMK primary -5 (no result: sdo1 growth) | ROMK hit retest 0.053
CCOP(=O)(OCC)c1nc(-c2ccccc2)oc1NCc1ccccc1	none
O=C(CCC(=O)Nc1ccccc1)NNS(=O)(=O)c1ccccc1[N+](=O)[O-]	ROMK primary 0.44 (no result: sdo1 growth) | ROMK hit retest inactive
COC(=O)Cn1c2ccc(Cl)cc2c2nc(C)sc21	none (no result: ABCG2 inh, ROMK primary, sdo1 growth, ABCB1 block, Autophagy mod)
Cc1cccc(NC(=O)Nc2cccc(C#N)c2)n1	none (no result: ROMK primary)
COc1ccccc1OCC(O)CNCc1ccc2c(c1)OCO2 (stereo not drawn)	none (no result: ABCG2 inh, ROMK primary, sdo1 growth, ABCB1 block, Autophagy mod)
N#C/C(=C(/O)C(Cl)(Cl)Cl)c1nc2ccccc2[nH]1	ROMK primary -4.9 (no result: ABCG2 inh, sdo1 growth, ABCB1 block, Autophagy mod) | ROMK hit retest 0.045
CCSC1(SCC)N=C(N)C2(C#N)C(c3ccc(F)cc3)C12C#N (stereo not drawn)	none (no result: ROMK primary) | ROMK hit retest inconclusive
CCOC(=O)c1sc(NC(=O)C(C)Sc2nnc(N)s2)nc1C (stereo not drawn)	none (no result: sdo1 growth)
Cc1c(/C=N\NC(=O)C2COc3ccc(C(C)(C)C)cc3O2)c2ccccc2n1C (stereo not drawn)	none (no result: ROMK primary)
O=C(N=Nc1c(O)n(Cc2ccccc2)c2ccccc12)c1ccc(O)cc1	none
Cc1ccc(CC2SC(N)=NC2=O)cc1 (stereo not drawn)	none (no result: sdo1 growth)
COc1ccccc1NS(=O)(=O)c1cc(NC(=O)c2ccncc2)ccc1N1CCCC1	none (no result: sdo1 growth)
CCOC(=O)c1c(/N=C/c2ccc(C)cc2O)sc2c1CCC2	ROMK primary -2.4 | ROMK hit retest 0.039
Cc1ccc2nsnc2c1NC(=O)CCl	ROMK primary -13 (no result: sdo1 growth) | ROMK hit retest inactive
Cc1ccc(NC2=C/C(=N/S(=O)(=O)c3cccs3)c3ccccc3C2=O)cc1C	none
CN(c1ccccc1)S(=O)(=O)c1ccc(C(=O)OCC(=O)NCc2cccs2)cc1	none (no result: ABCG2 inh, ROMK primary, sdo1 growth, ABCB1 block, Autophagy mod)
CSc1nc2[nH]c3c(c2c2nnnn12)CCCC3	none (no result: ROMK primary) | ROMK hit retest inactive
CCCC1=C(C(=O)OCC)C(c2sccc2C)n2ncnc2N1 (stereo not drawn)	none (no result: ABCG2 inh, ROMK primary, sdo1 growth, ABCB1 block, Autophagy mod)
Cc1ccccc1N(CC(=O)NC1CCCC1)C(=O)c1csnn1	ROMK primary 1.3 (no result: sdo1 growth) | ROMK hit retest inconclusive
Cc1ccccc1N(CC(=O)N/N=C/c1cc(Br)c(C)o1)S(C)(=O)=O	none (no result: Ins promoter up)
CCOc1ccc(C2C(C(=O)Nc3cc(C)on3)c3ccccc3C(=O)N2CCN2CCOCC2)cc1 (stereo not drawn)	ROMK primary -4.1 (no result: sdo1 growth) | ROMK hit retest inactive
CC(=O)c1ccc(N2CCN(C(=O)c3cccc(Oc4ccccc4)c3)CC2)cc1	Autophagy mod active (no result: sdo1 growth) | ROMK hit retest inactive
O=Cc1ccccc1OS(=O)(=O)c1ccccc1	none
O=C(NCCCN1CCCC1=O)c1cccs1	none (no result: ROMK primary) | ROMK hit retest inactive
COc1ccc(CNc2nc3ccccc3n2C)c(O)c1	none (no result: ABCG2 inh, ROMK primary, sdo1 growth, ABCB1 block, Autophagy mod)
C=CCc1cccc2cc(C(=O)NC(C)(C)C)c(=O)oc12	ROMK primary 7.4 | ROMK hit retest inactive
CN(C)S(=O)(=O)c1ccc(Cl)c(NC(=O)COC(=O)c2ccc(O)cc2)c1	none (no result: sdo1 growth)
O=C(CCCn1cnc([N+](=O)[O-])n1)Nc1cccc2ccccc12	none (no result: sdo1 growth) | ROMK hit retest inactive
CC1(C(=O)NC(=S)N(CCC#N)c2ccccc2)CC1(Cl)Cl (stereo not drawn)	none (no result: Ins promoter up)
CC(C)CNC(=S)NC1CC2CCCC(C1)N2C1CCCCC1 (stereo not drawn)	none (no result: sdo1 growth) | ROMK hit retest 0.054
CCN(CC)S(=O)(=O)c1ccc(Cl)c(NC(=O)COC(=O)c2ccc(O)cc2)c1	none (no result: sdo1 growth) | ROMK hit retest inactive
COC(Cc1n[nH]c(=S)n1-c1ccccc1)OC	none (no result: ROMK primary) | ROMK hit retest inactive
COc1ccc(-n2c(-c3cnccn3)n[nH]c2=S)cc1	none (no result: ROMK primary) | ROMK hit retest inactive
Cn1cnnc1SCc1ccc(C(=O)N=Nc2c(O)n(Cc3ccc(Cl)cc3)c3ccccc23)cc1	ROMK primary -2.2 | ROMK hit retest 0.065
C=CCn1c(SCC(=O)N2CCc3ccccc3C2)nc2sc(CC)cc2c1=O	none (no result: ROMK primary) | ROMK hit retest inactive
CCN(CC)S(=O)(=O)c1ccc(C(=O)Nc2ccc3c(c2)OCO3)cc1	none (no result: sdo1 growth)
CCn1c(=O)c([N+](=O)[O-])c(N2CCN(Cc3ccc4c(c3)OCO4)CC2)c2ccccc21	none (no result: ABCG2 inh, ROMK primary, sdo1 growth, ABCB1 block, Autophagy mod) | ROMK hit retest 0.064
Cc1ccc(Oc2c(C(N)=O)cc([N+](=O)[O-])cc2[N+](=O)[O-])cc1	ROMK primary -2.3 | ROMK hit retest 0.035
CC(=O)Oc1oc(-c2ccccc2)nc1C=Nc1ccc(N(C)C)cc1	none (no result: ABCG2 inh, ROMK primary, sdo1 growth, ABCB1 block, Autophagy mod) | ROMK hit retest 0.06
Cc1nnc(Sc2cc(NCCO)c([N+](=O)[O-])c3nonc23)s1	ROMK primary -7.2 (no result: sdo1 growth) | ROMK hit retest 0.057
